# Assays:
# Class I/IIb HDACs [1] = assay: class-distinguishing fluorogenic substrates whole-cell assay, class I/IIb, L3.6; type: cell-based; conditions: read-out: IC50 Class I/IIb HDACs, L3.6 cells
# Outline: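 Whole cells incubated with 200 µM Boc-Lys-Ac (class-I/IIb selective substrate) in RPMI without phenol red plus 0.1% FBS, 3 h at 37 °C. Test compound given as an 11-point curve at 5% final DMSO; 5 µM trichostatin A served as positive control and DMSO alone as negative control. Trypsin developer (2.5 mg/mL, with tween 80) added for 1 h to lyse cells and release fluorophore. Read at ex 360 / em 460 nm; IC50 by nonlinear fit.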
# [2] = test system: indigenous class-IIa HDACs; conditions: read-out: IC50 binding to indigenous class-IIa HDACs; THP-1 cells; ref [19]; cited from earlier work
# Other HDACS = assay: fluorogenic assay against recombinant HDAC proteins, other HDACs; type: biochemical, human; conditions: read-out: IC50 Other HDACS
# Outline: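 Recombinant human HDACs screened with commercial fluorogenic enzyme assay kits, following the manufacturer protocol, at 9 dilutions of test compound. Fluorescence read on a microplate reader. IC50 from nonlinear curve fit of % HDAC activity inhibition vs compound concentration.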
# HDAC9 = conditions: in words; ref [19],[20]; cited from earlier work
# HDAC5 = conditions: read-out: IC50 HDAC5 non-cell-based inhibition; ref [19],[20]; cited from earlier work
# HDAC4 = conditions: read-out: IC50 HDAC4 non-cell-based inhibition; ref [19],[20]; cited from earlier work
# Class IIa HDACs = assay: class-distinguishing fluorogenic substrates whole-cell assay, class IIa, HT-29; type: cell-based; conditions: read-out: IC50 Class-IIa, HT-29 cells, Boc-Lys-TFA substrate
# Class I/IIb HDACs [3] = assay: class-distinguishing fluorogenic substrates whole-cell assay, class I/IIb, HT-29; type: cell-based; conditions: read-out: IC50 Class-I/IIb, HT-29 cells, Boc-Lys-Ac substrate
IC50 (Class I/IIb HDACs [1]) [µM],IC50 (Other HDACS) [µM],IC50 (Class IIa HDACs) [µM],IC50 (Class I/IIb HDACs [3]) [µM],Molecule,IC50 [2] [µM],IC50 HDAC9 non-cell-based inhibition (HDAC9),IC50 (HDAC5) [µM],IC50 (HDAC4) [µM]
> 5,> 5,–,–,CC(C)(CNC(=O)c1cccc(-c2noc(C(F)(F)F)n2)c1)c1coc(-c2ccccc2)n1 [TMP195],0.3,low nM range,> 0.1,> 0.1
–,–,0.933 ± 0.26,> 15,"N-(3-(benzylamino)-2,2-dimethyl-3-oxopropyl)-4-(5-(trifluoromethyl)-1,2,4-oxadiazol-3-yl)benzamide [Compound 10]",–,–,–,–

# Source: publication PMC8919062 (European journal of medicinal chemistry, 2021)
